# Columns and labels:
# [1] = Solubility of the compound in alphaMEM containing 5% FCS and 1% DMSO by HPLC analysis; type: physicochemical
# Outline: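 Saturated drug solutions were incubated at 37 °C in αMEM with 5% FCS and 1% DMSO. Dissolved drug was quantified by HPLC.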
# HCT-116 [2] = assay: (§1) Hypoxia radiosensitization activity in human HCT116 cells assessed as survival ratio by measuring ratio of cell survival with radiation in absence to presence of compound at 1 mM preincubated for 1 hr followed by 6 to 29 Gy irradiation measured after 10 days by methylene blue staining-based cell counting method relative to misonidazole; type: functional
# [3] = Tmax in plasma of NIH-III mouse xenografted with human HCT116 cells at 2.20 mmol/kg, iv administered as single dose by HPLC analysis; type: ADME, organism-based; details: 2.2 mmol/kg
# Outline: (§2)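 Female NIH-III mice bearing subcutaneous HCT116 tumors (10^6 cells; ~300 mm3) got a single i.v. dose at the MAD or 75% of the MTD. Vehicle was saline with 1% DMSO, or saline with 2 equivalents of NaHCO3 for the phosphates. Plasma and tumor were sampled at multiple times by cardiac puncture and excision, drug was measured by HPLC, and Tmax came from noncompartmental analysis.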
# Plasma = assay: Cmax in plasma of NIH-III mouse xenografted with human HCT116 cells at 2.20 mmol/kg, iv administered as single dose by HPLC analysis; type: ADME, organism-based; set-up: dose 2.2 mmol/kg, route intravenous; details: in vivo
# Outline: (§3)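 Female NIH-III mice bearing subcutaneous HCT116 xenografts (10^6 cells inoculated). At ca. 300 mm3 tumor size, a single i.v. dose was given at the MAD or 75% of the MTD. Vehicle was 0.9% saline with 1% DMSO, or saline with 2 molar equivalents NaHCO3 for phosphate prodrugs. Plasma and tumor were sampled at multiple times by cardiac puncture and excision, assayed by HPLC, and analysed noncompartmentally.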
# HCT-116 [4] = assay: as §1, with “as sensitizer enhancement” for “as survival”, “of radiation dose for 1%” for “of cell”, “survival” for “survival with radiation”, “by” for “by 6 to 29 Gy”; type: functional
# Mus musculus [5] = assay: Drug level in NIH-III mouse assessed as maximum achievable dose at 10 ml/kg, iv; type: ADME; details: in vivo
# Outline: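 Non-tumor-bearing female NIH-III mice (~20 g) received freshly prepared solutions i.v. at 10 mL/kg in 0.9% saline with 1% DMSO, or saline with 2 molar equivalents NaHCO3 for phosphate prodrugs. MAD was the maximum dose that dissolved in the injection volume.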
# [6] = Electrophilicity of the compound in pH 7 phosphate buffer assessed as one-electron reduction potential
# Outline: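 The one-electron reduction potential was set by pulse radiolysis equilibria at pH 7.0 (2.5 mM phosphate), established within 20 µs against benzylviologen, methylviologen or triquat. ΔE came from equilibrium constants via the Nernst equation, at three concentration ratios and 22 ± 2 °C.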
# HCT-116 [7] = assay: Cytotoxicity against human HCT116 cells incubated for 4 hrs under anaerobic condition measured after 5 days by sulforhodamine B assay; type: functional, cell-based
# Outline: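 STR-authenticated, mycoplasma-free HCT116 cells in αMEM + 5% FCS were seeded at 700 cells/well and allowed 2 h to attach. Drug was added from DMSO stocks (<1% DMSO) in serial 3-fold dilutions for 4 h, oxic or anoxic (Pd-catalyst anaerobic chamber, medium pre-equilibrated ≥3 days). After washing, cells regrew for 5 days before SRB staining and IC50 determination.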
# [8] = Cmax in tumor of NIH-III mouse xenografted with human HCT116 cells at 2.20 mmol/kg, iv administered as single dose by HPLC analysis; type: ADME, organism-based, Neoplasm; set-up: dose 2.2 mmol/kg, route intravenous; details: in vivo; outline: as §3
# HCT-116 [9] = assay: as §1, with “method” for “method relative to misonidazole”; type: functional
# HCT-116 [10] = assay: Hypoxia radiosensitization activity in human HCT116 cells assessed as sensitizer enhancement ratio by measuring ratio of radiation dose for 1% survival in absence to presence of compound at 1 mM […] measured after 10 days by methylene blue staining-based cell counting method; type: functional
# Mus musculus [11] = assay: Toxicity in NIH-III mouse xenografted with human HCT116 cells assessed as change in body weight with 12.5 Gy radiation at 2.20 mmol/kg, iv administered as single dose; details: in vivo
# HCT-116 [12] = assay: In vivo hypoxia radiosensitization activity in human HCT116 cells xenografted in NIH-III mouse assessed as survival ratio by measuring ratio of cell survival with 12.5 Gy radiation in absence to presence of compound at 2.20 mmol/kg, iv pretreated as single dose for 10 mins followed by irradiation measured after 18 hrs by excision assay; type: functional
# HCT-116 [13] = assay: Hypoxic cytotoxicity ratio of IC50 for human HCT116 cells under oxic condition to IC50 for human HCT116 cells under anoxic condition
# Outline: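 HCT116 cells, 700 per well and attached 2 h, got a 4 h exposure to 3-fold serial dilutions (<1% DMSO) under air or in a Pd-catalyst anaerobic chamber with pre-equilibrated medium. Cells were washed, regrown 5 days, and stained with sulforhodamine B to give IC50. HCR = oxic IC50 / anoxic IC50.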
# HCT-116 [14] = assay: Cytotoxicity against human HCT116 cells at anoxic IC50 incubated for 1 hr at 21 degC by clonogenic survival assay; details: hct-116, 1 h
# HCT-116 [15] = assay: as §1, with “with 15 Gy” for “with”, “anoxic IC50” for “1 mM”, “15” for “6 to 29”, “method” for “method relative to misonidazole”; type: functional
# Outline: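 Anoxic HCT116 cells were seeded at 10^5/well and treated at the anoxic IC50 concentration for 1 h at room temperature. They were irradiated with 15 Gy (60Co, ~2 Gy/min) in a sealed steel box, then plated clonogenically. Colonies of >50 cells were counted […]. SR15 = survival with radiation / survival with drug + radiation.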
# [16] = Tmax in tumor of NIH-III mouse xenografted with human HCT116 cells at 2.20 mmol/kg, iv administered as single dose by HPLC analysis; type: ADME, organism-based, Neoplasm; details: 2.2 mmol/kg; outline: as §2
# HCT-116 [17] = assay: as §1, with “at 0.52” for “at 1”, “method” for “method relative to misonidazole”; type: functional
# HCT-116 [18] = assay: as §1, with “at 0.52” for “at 1”; type: functional
# HCT-116 [19] = assay: as §1, with “at 2.86” for “at 1”, “method” for “method relative to misonidazole”; type: functional
# HCT-116 [20] = assay: as §1, with “at 2.86” for “at 1”; type: functional
# HCT-116 [21] = assay: as §1, with “at 1.34” for “at 1”; type: functional
# HCT-116 [22] = assay: as §1, with “at 1.34” for “at 1”, “method” for “method relative to misonidazole”; type: functional
# HCT-116 [23] = assay: (§4) Hypoxia radiosensitization activity in human HCT116 cells assessed as sensitizer enhancement ratio by measuring ratio of radiation dose for 1% survival in absence to presence of compound at 2.32 mM preincubated for 1 hr followed by irradiation measured after 10 days by methylene blue staining-based cell counting method; type: functional
# HCT-116 [24] = assay: as §4, with “method relative to misonidazole” for “method”; type: functional
# HCT-116 [25] = assay: as §1, with “at 2.32” for “at 1”; type: functional
# HCT-116 [26] = assay: as §1, with “at 2.32” for “at 1”, “method” for “method relative to misonidazole”; type: functional
# HCT-116 [27] = assay: as §1, with “at 0.7” for “at 1”; type: functional
# HCT-116 [28] = assay: as §1, with “at 0.7” for “at 1”, “method” for “method relative to misonidazole”; type: functional
structure (smiles),measurement,setting,value
O=C(Cn1ccnc1[N+](=O)[O-])NCCO [ETANIDAZOLE],solubility,[1],> 200 mM
same,fold change (FC),HCT-116 [2],0.75
same,Tmax,[3],5 min
same,Cmax,Plasma,3640 µM
same,fold change (FC),HCT-116 [4],0.95
same,Drug uptake,Mus musculus [5],2.2 mmol/kg
same,Activity,[6],-388 mV
same,IC50,HCT-116 [7],1 mM
same,Cmax,[8],800 µM
same,Ratio,HCT-116 [9],4.6
same,Ratio,HCT-116 [10],1.339
same,Activity,Mus musculus [11],Non-Toxic
same,Ratio,HCT-116 [12],8
same,Ratio IC50,HCT-116 [13],19
same,Activity,HCT-116 [14],Non-Toxic
same,Ratio,HCT-116 [15],7
same,Tmax,[16],5 min
COCCNS(=O)(=O)Cn1cnc([N+](=O)[O-])c1,Activity,HCT-116 [14],Non-Toxic
same,Ratio,HCT-116 [17],1.3
same,fold change (FC),HCT-116 [18],0.44
COCCNS(=O)(=O)CCn1c([N+](=O)[O-])cnc1C,Ratio,HCT-116 [19],4.8
same,fold change (FC),HCT-116 [20],0.58
same,Activity,HCT-116 [14],Non-Toxic
Cc1ncc([N+](=O)[O-])n1CCS(=O)(=O)NCCN1CCCCC1,fold change (FC),HCT-116 [21],2.36
same,Ratio,HCT-116 [22],24
same,Activity,HCT-116 [14],Non-Toxic
O=[N+]([O-])c1cncn1CS(=O)(=O)NCCO,solubility,[1],23.7 mM
same,Ratio,HCT-116 [23],1.81
same,fold change (FC),HCT-116 [24],1.28
same,fold change (FC),HCT-116 [25],14.8
same,Ratio,HCT-116 [26],114
same,IC50,HCT-116 [7],2.3 mM
same,Ratio IC50,HCT-116 [13],4
same,Activity,HCT-116 [14],Non-Toxic
same,Ratio,HCT-116 [15],181
Cc1ncc([N+](=O)[O-])n1CCS(=O)(=O)NCCN1CCCC1,fold change (FC),HCT-116 [27],1.51
same,Activity,HCT-116 [14],Non-Toxic
same,Ratio,HCT-116 [28],13.6
